Screening data (PubChem)
An excerpt weighted towards active compounds, which were near 1.7% of everything screened.
Rpn11 inh – inhibitors of human proteasome Rpn11; O00487; human 26S proteasome, Ub4-pepOG fluorescence polarization; 20S core pre-blocked with epoxomicin; calls only at 20 µM; 360,000 compounds, 0.59% hits; AID 588493;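 active = inhibition at 20 µM, scaled to each plate's controls, above about 33%, limit read from the data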
IDE inh – cellular human IDE inhibition | 320,000 compounds, 0.41% hits | HEK cells, FAbetaB cleavage, fluorescence polarization | inhibition, % at 5.59 µM | P14735 | AID 434962;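 active = percent inhibition above the average of all tested compounds plus 3 SD, set per screening campaign, cut at about 16% in these data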;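 also: IDE supplied by intact live HEK cells; FP after avidin binding of uncleaved biotin substrate so inhibition keeps polarization high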
HNF4A DNA FP – change in binding of human HNF4 alpha to DNA. activity change, % at 10 µM. AID 1224865. HNF4a-FITC DNA binding, fluorescence polarization, 1 h. 360,000 compounds, 0.3% hits. P41235; in the data active = activity change above about 30%, passing the limit was not always enough
IDE cell activ – boosts human insulin-degrading enzyme activity in HEK cells. P14735. FAbeta-B cleavage, fluorescence polarization; 0% vehicle, 100% cell-free pure enzyme wells. activation, % at 5.96 µM. 340,000 compounds, 0.073% hits. AID 493087;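 active = activation above the mean of all tested compounds plus 3 SD, set per screening campaign, cut at about 17% in these data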
CSN inh – inhibitors of human CSN-mediated cullin deneddylation | Q92905 | Purified CSN, SCF-Nedd8-OG deneddylation, fluorescence polarization | inhibition, % at 12.5 µM | 360,000 compounds, 0.38% hits | AID 651999;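 active = pattern-corrected inhibition above about 35%, with an unprinted fluorescence ratio check between 0.5 and 1.5, limit read from the data, passing the limit was not always enough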
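Material: purified human Csn5 enzyme expressed in HEK293T cells / Medium: Tris buffer pH 7.5, NaCl, DTT, Tween-20, trehalose, ovalbumin / Compound dosing: 12.5 µM single point / Schedule: 90 min incubation of compound, enzyme and substrate at room temperature / Signal: fluorescence polarization of the substrate / Control set: no-enzyme wells high, enzyme-with-substrate wells low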
TPT1 inhibitor – inhibitors of Candida albicans tRNA 2'-phosphotransferase TPT1. recombinant caTPT1, FP RNA substrate dephosphorylation. inhibition, % at 5 µM. 300,000 compounds, 0.81% hits. AID 1962;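 active = inhibition above the mean of all tested compounds plus 3 SD, set per screening campaign, cut at about 24% in these data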
Rpn11 inh conf – confirmation of human proteasome Rpn11 inhibitors | shares compounds with Rpn11 inh | purified human 26S proteasome, Ub4-pepOG fluorescence polarization; proteasome pretreated with epoxomicin | inhibition, % at 20 µM | 1,900 compounds, 29% hits | AID 602318
MMP-2 counter – counter-screen for RPN11 inhibitors: inhibition of human MMP-2; shares compounds with Rpn11 inh; recombinant MMP-2, FRET peptide cleavage fluorescence; inhibition, % at 20 µM; 1,900 compounds, 4% hits;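 also: human MMP-2 activated beforehand with APMA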
Thrombin FP – blocks bovine thrombin, flagging nonselective RPN11 hits. shares compounds with Rpn11 inh. bovine thrombin cleavage of Ub4-pepOG, fluorescence polarization. inhibition, % at 20 µM. 1,900 compounds, 13% hits. AID 602333;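 active = mean inhibition at least 40% at 20 µM, or signal 3 deviations below plate average, so some actives read negative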
Target sequence (P00735 whole entry, looked up): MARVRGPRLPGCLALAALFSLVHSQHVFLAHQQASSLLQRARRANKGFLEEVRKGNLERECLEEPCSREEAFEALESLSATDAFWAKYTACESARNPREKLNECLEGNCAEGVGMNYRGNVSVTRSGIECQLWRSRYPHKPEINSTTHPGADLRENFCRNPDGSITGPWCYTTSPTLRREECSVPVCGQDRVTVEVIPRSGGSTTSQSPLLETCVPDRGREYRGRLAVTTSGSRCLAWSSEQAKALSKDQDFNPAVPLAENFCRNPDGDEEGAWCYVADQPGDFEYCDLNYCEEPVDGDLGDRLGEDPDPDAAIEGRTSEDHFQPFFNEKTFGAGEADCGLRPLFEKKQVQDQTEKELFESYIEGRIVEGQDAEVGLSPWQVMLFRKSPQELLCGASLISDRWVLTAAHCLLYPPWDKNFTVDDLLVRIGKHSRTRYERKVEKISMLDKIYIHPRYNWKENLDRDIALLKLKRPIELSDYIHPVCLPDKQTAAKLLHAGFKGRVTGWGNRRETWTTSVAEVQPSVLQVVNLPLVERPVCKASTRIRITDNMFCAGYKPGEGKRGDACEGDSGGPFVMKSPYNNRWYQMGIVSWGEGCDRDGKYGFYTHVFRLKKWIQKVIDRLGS
Hits are given with their value; 0 = inactive; - = not tested or not shown; + = active, no number. Rule as the data show it, unless noted: active = inhibition above about 40%; inactive = the rest.

SMILES | Rpn11 inh | IDE inh | HNF4A DNA FP | IDE cell activ | CSN inh | TPT1 inhibitor | Rpn11 inh conf | MMP-2 counter | Thrombin FP
O=C(N/N=C/c1cccnc1)c1cc2ccccc2o1 | 0 | 0 | 0 | 0 | 0 | 0 | - | - | -
C=CCN1C(=O)/C(=C/c2ccc(OCC(=O)O)cc2)S/C1=N/c1nccs1 | 0 | 0 | 0 | 0 | 0 | 0 | - | - | -
O=C(NCc1ccco1)c1cccc(N2CCCC2=O)c1 | + | 0 | 0 | 0 | 0 | 0 | 0 | 0 | 0
Cc1[nH]c2ccccc2c1/C=N/NC(=O)c1cccc([N+](=O)[O-])c1 | 0 | 0 | 0 | - | 0 | 0 | - | - | -
Cn1cccc1Cc1nnc(SCC(=O)N2CCCCCC2)n1CCc1ccccc1 | 0 | 0 | 0 | 0 | 0 | 0 | - | - | -
CCN(CC)CCCNC(=O)c1nn(-c2ccc(OC)cc2OC)c(=O)c2ccccc12 | + | 0 | 0 | 0 | 0 | 0 | 0 | 0 | 0
Cc1ccc2nc(NC(=O)CSCc3ccccc3)sc2c1 | 0 | 0 | 0 | 0 | 0 | 0 | - | - | -
Cc1cc(C)n2nc(N)c(N=Nc3ccc4c(c3)OCO4)c2n1 | + | 0 | 0 | 0 | 0 | 0 | 0 | 0 | 0
COc1cc(C(=O)O/N=C(\N)c2cccc([N+](=O)[O-])c2)cc(OC)c1OC | 0 | 0 | 0 | 0 | 0 | 0 | - | - | -
CC(=O)c1cn(CC(=O)NCc2ccc3c(c2)OCO3)c2ccccc12 | + | 0 | 0 | 0 | 0 | 0 | 0 | 0 | 0
CCOc1cc(/C=C2/C(=N)N3C(=NC2=O)SN=C3S(=O)(=O)CC)ccc1OC(=O)c1ccco1 | + | 0 | 0 | 0 | 0 | 0 | 0 | 0 | 0
COc1cc2c(cc1NC(=O)c1ccccc1-c1ccccc1C(=O)O)-c1ccccc1C2 | 0 | - | 0 | - | 0 | - | - | - | -
Nc1c(C(=O)Nc2ccc(Cl)c(C(=O)O)c2)sc2nc3c(cc12)CCCC3 | 0 | 0 | 0 | 0 | 0 | 0 | - | - | -
CCCCC[C@@H](C)N1C[C@@H](COCc2ccccc2)Oc2cc(N3CC[C@H](N(C)C)C3)ccc2S1(=O)=O | - | - | 0 | - | 0 | - | - | - | -
CC(=O)c1nn(-c2cccc(Br)c2)cc1C(=O)c1ccco1 | 0 | 0 | 0 | 0 | 0 | 0 | - | - | -
COC(=O)c1cnc(Oc2ccc(NC(=O)NC(=O)c3c(F)cccc3Cl)cc2)cc1C(F)(F)F | 0 | 0 | 0 | 0 | 0 | 0 | - | - | -
O=C(CCN1C(=O)NC2(CCCC2)C1=O)Nc1ccc(-c2nc3ccccc3s2)cc1 | + | 0 | 0 | 0 | 0 | - | 61 | 0 | 48
CC/C(=N/Nc1cccc(Cl)c1)c1cnnc(SC)n1 | + | 0 | 0 | 0 | 0 | 0 | 0 | 0 | 0
CCN(CC)c1ccc(/C=C2\CCC(/C=C(/C#N)C(=O)Nc3ccccc3F)=C2N2CCOCC2)cc1 | 0 | - | 0 | 0 | 0 | - | - | - | -
Cc1cc(=O)n2[nH]c(-c3ccsc3-n3c(C)ccc3C)cc2n1 | + | 0 | 0 | 0 | 0 | 0 | 0 | 0 | 0
CCC(=O)Nc1c(S(=O)(=O)c2ccc(C)cc2)c2nc3ccccc3nc2n1C(C)c1ccccc1 (configuration not stated) | 0 | 0 | 0 | 0 | 0 | 0 | - | - | -
CCOC(=O)c1c(NC(=O)CSc2nc3cccnc3n2C)sc(C(C)=O)c1C | + | 0 | 0 | 0 | 0 | 0 | 0 | 0 | 0
COc1ccc(N2C(=O)CCC(C(=O)N(C)CCc3ccccn3)C2c2ccc(OC)c(OC)c2)cc1 (configuration not stated) | 0 | 0 | 0 | 0 | 0 | 0 | - | - | -
O=C(/C=C/Nc1ccc(S(=O)(=O)Nc2cnc3ccccc3n2)cc1)c1ccccc1 | 0 | 0 | 0 | 0 | 0 | 0 | - | - | -
C=CCn1nc([N+](=O)[O-])nc1Sc1cccc2cccnc12 | + | 0 | 0 | 0 | 0 | 0 | 0 | 0 | 0
SMILES | Rpn11 inh | IDE inh | HNF4A DNA FP | IDE cell activ | CSN inh | TPT1 inhibitor | Rpn11 inh conf | MMP-2 counter | Thrombin FP
C#CCOCCOCCOCCNc1nc(N2CCN(C(=O)[C@H]([C@@H](C)CC)n3cc([C@@H](N)Cc4ccc(O)cc4)nn3)CC2)nc(N2CCN(C(=O)[C@H](Cc3cc4ccccc4[nH]3)n3cc([C@@H](N)CC(C)C)nn3)CC2)n1 | + | 0 | 0 | 0 | 0 | 0 | 0 | 0 | 0
Cc1cccc(NC(=O)c2sccc2-n2cccc2)c1C | 0 | 0 | 0 | 0 | 0 | 0 | - | - | -
O=C(/C=C/c1ccc(F)cc1)Nc1cc(S(=O)(=O)N2CCOCC2)ccc1N1CCOCC1 | + | - | 0 | - | 0 | - | 0 | 0 | 0
COc1cc(OC)cc(-c2nnc(Nc3nc4c(F)cccc4s3)o2)c1 | + | 0 | 0 | 0 | 0 | 0 | 76 | 0 | 0
C/C(=N\Nc1ccc(C#N)cc1[N+](=O)[O-])c1ccc(C)o1 | + | 0 | 0 | - | 0 | 0 | 0 | 0 | 0
CCOC(=O)c1ccc(N2Cc3ccccc3C2=N)cc1 | 0 | 0 | 0 | 0 | 0 | 0 | - | - | -
CCCNC(=S)N1CCN(c2nc(-c3ccc(C)cc3)cs2)CC1 | 0 | 0 | 0 | 0 | 0 | 0 | - | - | -
COc1ccc(C(=O)Nc2nc(CC(=O)NCc3ccc(F)cc3)cs2)cc1 | 0 | 0 | 0 | 0 | 0 | 0 | - | - | -
COCCN1C(=O)C(=O)/C(=C(/O)c2ccc(OC(C)C)cc2)C1c1cccnc1 (configuration not stated) | 0 | 0 | 0 | 0 | 0 | 0 | - | - | -
COc1ccc(C(=O)N/C(=C/c2ccco2)C(=O)N2CCCCCC2)cc1 | + | 0 | 0 | 0 | 0 | 0 | 0 | 0 | 0
Cn1c(=O)c2ncn(CC(=O)Nc3ccc4c5c(cccc35)CC4)c2n(C)c1=O | + | 0 | 0 | 0 | 0 | 0 | 0 | 0 | 0
Cc1ccc(OCC(=O)Nc2sc3c(c2C#N)CC(C)(C)NC3(C)C)cc1 | 0 | 0 | 0 | 0 | 0 | 0 | - | - | -
COCCOC(=O)/C(=C/c1ccc(OC(=O)c2ccccc2)cc1)C(C)=O | 0 | 0 | 0 | 0 | 0 | 0 | - | - | -
CCCCOc1nc2ccccc2nc1C(C#N)C(=O)NC1CCCCC1 (configuration not stated) | + | 0 | 0 | 0 | 0 | 0 | 0 | 0 | 0
COc1ccccc1C(CNC(=O)CNC(=O)c1ccc(Cl)c(Cl)c1)N1CCCC1 (configuration not stated) | 0 | 0 | 0 | 0 | 0 | - | - | - | -
CCOc1ccc(C(=O)Nc2cccc(-c3nc4cccnc4o3)c2)cc1Cl | + | 0 | 0 | 0 | 0 | 0 | 0 | 0 | 0
Cc1csc(SCC(=O)NC(=O)NCc2ccccc2)n1 | + | 0 | 0 | 0 | 0 | 0 | 0 | 0 | 0
Oc1c(Cl)cc(CN2CCOCC2)c2cccnc12 | 0 | 0 | 0 | 0 | 0 | - | - | - | -
CCOc1ccc(C(=O)CCC(=O)N2CCN(c3ncccn3)CC2)cc1 | + | 0 | 0 | 0 | 0 | 0 | 43 | 0 | 0
